Here are results for nine compounds from ChEMBL document CHEMBL1759894, “Synthesis and SAR investigations of novel 2-arylbenzimidazole derivatives as melanin-concentrating hormone receptor 1 (MCH-R1) antagonists” (Bioorg Med Chem Lett, 2011).

The nature of data set [1]: Metabolic stability in human liver microsomes after 30 mins. The following applies: read-out: Stability. The data set is classed as ADME, Microsome. A general note: Liver microsomes are vesicles of endoplasmic reticulum, rich in cytochrome P450 enzymes.
Data set [2] is described as follows: Metabolic stability in rat liver microsomes after 30 mins. The data set is classed as ADME, Microsome. The following applies: read-out: Stability.
The nature of data set [3]: Oral bioavailability in rat at 10 mg/kg. The data set is classed as ADME, organism-based. The following applies: in vivo. The essentials: (§1)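 Rats received 10 mg/kg by both intravenous and oral routes, n = 3.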
Data set [4] can be described thus: Clearance in rat at 10 mg/kg, iv. The data set is classed as ADME, organism-based. Set-up: dose 10 mg/kg, route intravenous. The settings on record: in vivo. The essentials: as §1
The nature of data set [5]: Half life in rat at 10 mg/kg, iv and po. Set-up: dose 10 mg/kg, route oral. The data set is classed as ADME, organism-based. The following applies: in vivo. The essentials:
as §1

Data set [6] deals with Voltage-gated inwardly rectifying potassium channel KCNH2 (Homo sapiens, UniProt Q12809). Nature of the data set: Inhibition hERG by patch clamp method. A general note: hERG is a cardiac potassium channel; its block is linked to QT prolongation.
A short description of data set [7]: Plasma concentration in rat at 10 mg/kg, po at 3 hrs. Set-up: dose 10 mg/kg, route oral. The data set is classed as ADME, organism-based. The procedure, abridged:
(§2)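 SD rats were given 10 mg/kg orally, and concentrations were measured 3 h after dosing. Values are means of n = 3 rats.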

A short description of data set [8]: Drug level in rat brain at 10 mg/kg, po at 3 hrs. The data set is classed as ADME, organism-based. Set-up: dose 10 mg/kg, route oral. The settings on record: read-out: Drug uptake. The essentials: as §2
For a further data set, the system named is Rattus norvegicus. The data set can be described thus: Volume of distribution at steady state in rat at 10 mg/kg, iv and po. The data set is classed as ADME, organism-based. Further details: dose 10 mg/kg, route oral. The settings on record: in vivo. The essentials:
as §1

In data set [9] the target is Melanin-concentrating hormone receptor 1 (Homo sapiens, UniProt Q99705). Nature of the data set: Displacement of Eu-labeled MCH from human MCH-R1 expressed in CHO by time-resolved fluorometric assay. The procedure, abridged:
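Competitive binding on membranes from CHO cells expressing human MCH-R1, with Eu-labeled MCH as tracer and time-resolved fluorometric read-out. IC50 values are means of at least two measurements.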

Sequence of Melanin-concentrating hormone receptor 1 (Q99705 whole entry): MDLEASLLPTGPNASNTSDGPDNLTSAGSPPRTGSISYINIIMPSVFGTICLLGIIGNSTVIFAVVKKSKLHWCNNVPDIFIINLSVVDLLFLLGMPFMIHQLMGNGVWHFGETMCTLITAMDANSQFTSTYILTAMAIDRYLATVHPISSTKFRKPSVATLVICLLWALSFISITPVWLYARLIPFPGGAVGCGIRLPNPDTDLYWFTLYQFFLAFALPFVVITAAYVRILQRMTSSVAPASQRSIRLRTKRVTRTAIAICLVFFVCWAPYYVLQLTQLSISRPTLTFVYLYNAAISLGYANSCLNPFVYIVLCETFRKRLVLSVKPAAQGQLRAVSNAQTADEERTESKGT
Sequence of Voltage-gated inwardly rectifying potassium channel KCNH2 (Q12809 whole entry): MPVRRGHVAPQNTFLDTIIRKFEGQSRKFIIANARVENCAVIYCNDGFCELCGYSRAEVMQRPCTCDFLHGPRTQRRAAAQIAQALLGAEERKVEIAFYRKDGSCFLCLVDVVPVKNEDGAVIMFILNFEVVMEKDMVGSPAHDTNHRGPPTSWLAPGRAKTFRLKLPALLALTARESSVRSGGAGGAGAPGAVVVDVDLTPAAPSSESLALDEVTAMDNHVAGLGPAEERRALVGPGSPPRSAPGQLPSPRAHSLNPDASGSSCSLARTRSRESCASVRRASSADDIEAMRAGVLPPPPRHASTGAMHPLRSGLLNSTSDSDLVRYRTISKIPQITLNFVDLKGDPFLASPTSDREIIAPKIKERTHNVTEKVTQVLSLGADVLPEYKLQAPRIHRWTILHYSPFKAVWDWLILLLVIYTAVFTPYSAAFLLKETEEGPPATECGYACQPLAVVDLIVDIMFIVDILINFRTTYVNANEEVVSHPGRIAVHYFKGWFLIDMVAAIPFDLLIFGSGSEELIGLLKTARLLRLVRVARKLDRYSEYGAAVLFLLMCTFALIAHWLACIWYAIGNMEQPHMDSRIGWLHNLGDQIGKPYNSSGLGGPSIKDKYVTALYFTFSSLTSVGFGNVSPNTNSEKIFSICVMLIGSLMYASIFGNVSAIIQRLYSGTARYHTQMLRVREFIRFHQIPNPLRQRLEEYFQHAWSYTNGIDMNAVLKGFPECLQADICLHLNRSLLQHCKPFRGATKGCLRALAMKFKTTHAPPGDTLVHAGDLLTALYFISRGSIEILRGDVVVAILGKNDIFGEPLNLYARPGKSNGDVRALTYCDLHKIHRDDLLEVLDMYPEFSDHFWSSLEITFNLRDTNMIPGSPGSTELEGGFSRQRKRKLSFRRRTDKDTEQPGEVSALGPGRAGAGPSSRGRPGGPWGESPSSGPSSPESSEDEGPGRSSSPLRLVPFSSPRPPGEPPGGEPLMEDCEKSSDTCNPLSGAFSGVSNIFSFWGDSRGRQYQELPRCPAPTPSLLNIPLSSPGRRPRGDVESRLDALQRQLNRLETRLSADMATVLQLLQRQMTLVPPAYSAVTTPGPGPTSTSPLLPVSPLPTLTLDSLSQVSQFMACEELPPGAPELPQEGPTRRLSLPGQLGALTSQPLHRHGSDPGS

For the compound `CC(=O)Nc1cccc(C2CCN(CCCn3c(-c4ccc(Cl)cc4)nc4ccccc43)CC2)c1`, the remaining at 0.5 h in data set [1] is 97%; in [2], 98%. The bioavailability (usually the share of a dose that reaches the circulation, judged against a reference dose that is usually intravenous) in [3] worked out at 99%. The clearance (in general, the volume of plasma or blood freed of the substance per unit of time) in [4] amounted to 28.3 mL/min/kg. Besides, the half-life (as a rule, the time in which the quantity being followed falls by half) in [5] was 4.3 h. Moreover, inhibition in data set [6] was half-maximal at 3 nM (IC50). The concentration at 3 h was determined as 420 ng/mL in data set [7] and 160 ng/g in data set [8]. This compound showed a Vdss in the data set with Rattus norvegicus of 6 L/kg.
For `CC(=O)Nc1cccc(C2CCN(CCCn3c(-c4ccccc4C(F)(F)F)nc4ccccc43)CC2)c1`, the 50% inhibitory concentration (IC50) (as a rule, the point on the concentration scale where inhibition reaches its midpoint) in data set [9] turned out to be 50 nM.
In data set [9], `Cc1ccc(C(=O)Nc2cccc(C3CCN(CCCn4c(-c5ccc(Cl)cc5)nc5ccccc54)CC3)c2)cc1` returned a half-inhibitory concentration (IC50) of 300 nM. This IC50 lies about 6-fold higher than the previous one.
Still for that read-out and setting: in the case of `CC(=O)Nc1cccc(C2CCN(CCCn3c(-c4ccc(C(C)C)cc4)nc4ccccc43)CC2)c1` it was 60 nM; in that of `CC(=O)Nc1cccc(C2CCN(CCn3c(-c4ccccc4)nc4ccccc43)CC2)c1`, 10000 nM; in that of `CC(=O)Nc1ccc(C2CCN(CCCn3c(-c4ccc(Cl)cc4)nc4ccccc43)CC2)cc1`, 5380 nM.
In data set [9], `CCc1ccc(-c2nc3ccccc3n2CCCN2CCC(c3cccc(NC(C)=O)c3)CC2)cc1` yielded an IC50 of 32 nM.
Consider `CC(=O)Nc1ccccc1C1CCN(CCCn2c(-c3ccc(Cl)cc3)nc3ccccc32)CC1`, for which the IC50 in data set [9] is greater than 6000 nM.
Still for that read-out and setting: in the case of `CC(=O)Nc1cccc(C2CCN(CCCn3c(-c4cccc(C(F)(F)F)c4)nc4ccccc43)CC2)c1` it was 30 nM.
